In ChEMBL document CHEMBL1144889 (J Med Chem, 2003):
Activity calls are given as the source filed them. The rule behind the calls is not given here.

Tests used:
[1] = biological target: T1, Progesterone receptor (Homo sapiens, UniProt P06401); test: Displacement of [3H]progesterone from human Progesterone receptor A; - = low efficacy or functional efficacy <20%
T1 sequence (P06401 whole entry): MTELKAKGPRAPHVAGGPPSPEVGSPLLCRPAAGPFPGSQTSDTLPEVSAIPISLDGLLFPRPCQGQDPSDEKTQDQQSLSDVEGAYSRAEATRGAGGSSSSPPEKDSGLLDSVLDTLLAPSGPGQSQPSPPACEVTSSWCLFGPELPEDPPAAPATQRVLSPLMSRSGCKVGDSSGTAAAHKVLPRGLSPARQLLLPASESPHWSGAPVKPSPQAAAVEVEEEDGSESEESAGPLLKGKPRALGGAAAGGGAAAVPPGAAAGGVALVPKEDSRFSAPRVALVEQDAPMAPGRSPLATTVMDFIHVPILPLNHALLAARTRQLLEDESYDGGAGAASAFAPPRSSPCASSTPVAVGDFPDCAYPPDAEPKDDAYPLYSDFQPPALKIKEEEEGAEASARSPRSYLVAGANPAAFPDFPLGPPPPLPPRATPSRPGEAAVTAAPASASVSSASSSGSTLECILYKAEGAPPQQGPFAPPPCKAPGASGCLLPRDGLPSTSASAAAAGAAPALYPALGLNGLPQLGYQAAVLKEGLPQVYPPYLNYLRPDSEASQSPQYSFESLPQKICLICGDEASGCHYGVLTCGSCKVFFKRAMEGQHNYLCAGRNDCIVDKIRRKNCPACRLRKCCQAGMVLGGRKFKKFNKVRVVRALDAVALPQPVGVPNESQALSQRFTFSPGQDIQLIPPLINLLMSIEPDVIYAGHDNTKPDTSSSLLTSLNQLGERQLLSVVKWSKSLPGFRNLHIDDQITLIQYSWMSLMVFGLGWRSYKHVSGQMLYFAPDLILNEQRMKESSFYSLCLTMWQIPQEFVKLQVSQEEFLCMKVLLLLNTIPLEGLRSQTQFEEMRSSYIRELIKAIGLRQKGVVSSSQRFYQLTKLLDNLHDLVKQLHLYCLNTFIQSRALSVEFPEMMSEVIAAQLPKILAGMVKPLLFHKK
Method in brief: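 Human PR-A expressed from baculovirus in Sf21 cells, cytosol about 40 µg protein. Incubated with about 0.8 nM [3H]progesterone overnight at 4 °C in Tris/EDTA/glycerol/DTT/molybdate buffer, pH 7.6. Nonspecific binding taken with 1 µM unlabeled progesterone. Hydroxyapatite capture, scintillation counting. IC50 from Hill analysis, Ki from Cheng-Prusoff.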

[2] = biological target: T2, Glucocorticoid receptor (Homo sapiens, UniProt P04150); test: Transcriptional repression in HepG2 cells expressing human glucocorticoid receptor; - = low efficacy or a functional efficacy <20%; assay type: cell-based
T2 sequence (P04150 whole entry): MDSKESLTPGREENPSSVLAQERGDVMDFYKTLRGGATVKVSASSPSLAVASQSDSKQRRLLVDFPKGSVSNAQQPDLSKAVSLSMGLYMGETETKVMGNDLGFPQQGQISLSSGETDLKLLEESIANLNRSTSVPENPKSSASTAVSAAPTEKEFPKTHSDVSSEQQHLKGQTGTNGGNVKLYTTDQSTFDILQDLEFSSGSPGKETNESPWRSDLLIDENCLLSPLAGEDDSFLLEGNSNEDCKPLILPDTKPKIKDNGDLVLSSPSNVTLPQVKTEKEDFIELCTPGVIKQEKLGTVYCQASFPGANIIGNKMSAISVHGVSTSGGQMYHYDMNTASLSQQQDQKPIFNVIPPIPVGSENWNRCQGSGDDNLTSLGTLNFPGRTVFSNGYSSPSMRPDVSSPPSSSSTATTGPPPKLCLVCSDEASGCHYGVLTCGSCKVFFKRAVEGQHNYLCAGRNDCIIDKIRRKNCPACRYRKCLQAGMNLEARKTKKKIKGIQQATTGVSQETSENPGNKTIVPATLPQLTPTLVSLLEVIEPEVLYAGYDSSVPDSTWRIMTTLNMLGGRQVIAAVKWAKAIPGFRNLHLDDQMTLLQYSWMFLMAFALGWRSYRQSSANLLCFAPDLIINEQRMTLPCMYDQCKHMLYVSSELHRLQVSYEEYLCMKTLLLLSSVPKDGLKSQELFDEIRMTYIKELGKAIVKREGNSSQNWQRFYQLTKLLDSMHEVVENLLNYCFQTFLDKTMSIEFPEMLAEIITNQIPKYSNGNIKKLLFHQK
Method in brief: (§1)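 Cotransfection in HepG2 cells with a luciferase reporter under an E-selectin promoter carrying one NFκB and one AP-1 site. Readout is repression of transcription. Seven-point half-log concentration-response curves. EC50 taken at half-maximal response. Efficacy expressed as % of the dexamethasone maximum. Mean of two experiments in triplicate, single run, or ≥3 experiments.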

[3] = biological target: T2, Glucocorticoid receptor; test: Transcriptional activation in CV-1 cells expressing human glucocorticoid receptor; - = low efficacy or a functional efficacy <20%; assay type: cell-based
Method in brief: (§2)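 Cotransfection of an hGR receptor plasmid with a luciferase reporter driven by the MMTV promoter (four GREs) in CV-1 cells. Seven-point half-log concentration-response curves. EC50 taken as half-maximal response. Efficacy expressed as % of the dexamethasone maximum. Mean of two experiments in triplicate, single triplicate run, or ≥3 experiments in triplicate.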

[4] = biological target: T3, Glucocorticoid receptor (Homo sapiens) (UniProt P04150); test: Transcriptional activation in CV-1 cells expressing human glucocorticoid receptor compared to Dexamethasone; - = low efficacy or a functional efficacy <20%; assay type: cell-based
T3 sequence (whole entry): T2 sequence (P04150 whole entry)
Method in brief: (§3)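 GRE activation co-transfection in CV-1 cells: hGR receptor plasmid plus a luciferase reporter driven by part of the MMTV promoter (four GRE sites, no known AP-1 or NFκB affinity). Full seven-point, half-log concentration-response curves run in triplicate. EC50 is the concentration at half-maximal response; efficacy is given as % of the dexamethasone maximal response.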

[5] = biological target: T3, Glucocorticoid receptor (Homo sapiens); test: Transcriptional repression in HepG2 cells expressing human glucocorticoid receptor compared to Dexamethasone; - = low efficacy or a functional efficacy <20%; assay type: cell-based
Method in brief: (§4)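 Repression co-transfection in HepG2 cells: luciferase reporter under an E-selectin promoter carrying one NFκB and one AP-1 binding site. Full seven-point, half-log concentration-response curves run in triplicate. EC50 is the concentration at half-maximal response; maximal efficacy is given as % of the dexamethasone maximal response.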

[6] = biological target: T2, Glucocorticoid receptor; test: Binding affinity towards human glucocorticoid receptor (GR) was determined using [3H]dexamethasone as radioligand in […] cells; assay type: cell-based
[7] = biological target: T2, Glucocorticoid receptor; test: Transcriptional repression in HepG2 cells expressing human glucocorticoid receptor; assay type: functional, cell-based
[8] = biological target: T1, Progesterone receptor; test: Displacement of [3H]progesterone from human Progesterone receptor A
[9] = tested on: Rattus norvegicus; test: Reduction in carrageenan induced paw edema in rat after oral dose; assay type: functional
Method in brief: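 Sprague-Dawley rats dosed orally, then given carrageenan into the hind paw. Edema read at 3 h as the increase in paw volume. ED50 dose calculated from dose-dependent inhibition of edema.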

[10] = biological target: T3, Glucocorticoid receptor (Homo sapiens); test: Transcriptional activation in CV-1 cells expressing human glucocorticoid receptor compared to Dexamethasone; assay type: functional, cell-based; method in brief: as §3
[11] = Binding affinity towards estradiol receptor (Estrogen receptor); parameters: species or system Homo sapiens
Method in brief: (§5)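 Competition radioligand binding; tracers [3H]aldosterone (MR) and [3H]estradiol (ER). Bound ligand collected on hydroxyapatite, washed with ice-cold buffer, counted by scintillation. IC50 obtained from Hill analysis of binding curves, Ki from Cheng-Prusoff. Mean of two experiments in triplicate, single triplicate run, or ≥3 experiments in triplicate.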

[12] = Binding affinity towards aldosterone receptor (Mineralocorticoid receptor); parameters: species or system Homo sapiens; method in brief: as §5
[13] = biological target: T4, Androgen receptor (Homo sapiens, UniProt P10275); test: Binding affinity towards testosterone receptor
T4 sequence (P10275 whole entry): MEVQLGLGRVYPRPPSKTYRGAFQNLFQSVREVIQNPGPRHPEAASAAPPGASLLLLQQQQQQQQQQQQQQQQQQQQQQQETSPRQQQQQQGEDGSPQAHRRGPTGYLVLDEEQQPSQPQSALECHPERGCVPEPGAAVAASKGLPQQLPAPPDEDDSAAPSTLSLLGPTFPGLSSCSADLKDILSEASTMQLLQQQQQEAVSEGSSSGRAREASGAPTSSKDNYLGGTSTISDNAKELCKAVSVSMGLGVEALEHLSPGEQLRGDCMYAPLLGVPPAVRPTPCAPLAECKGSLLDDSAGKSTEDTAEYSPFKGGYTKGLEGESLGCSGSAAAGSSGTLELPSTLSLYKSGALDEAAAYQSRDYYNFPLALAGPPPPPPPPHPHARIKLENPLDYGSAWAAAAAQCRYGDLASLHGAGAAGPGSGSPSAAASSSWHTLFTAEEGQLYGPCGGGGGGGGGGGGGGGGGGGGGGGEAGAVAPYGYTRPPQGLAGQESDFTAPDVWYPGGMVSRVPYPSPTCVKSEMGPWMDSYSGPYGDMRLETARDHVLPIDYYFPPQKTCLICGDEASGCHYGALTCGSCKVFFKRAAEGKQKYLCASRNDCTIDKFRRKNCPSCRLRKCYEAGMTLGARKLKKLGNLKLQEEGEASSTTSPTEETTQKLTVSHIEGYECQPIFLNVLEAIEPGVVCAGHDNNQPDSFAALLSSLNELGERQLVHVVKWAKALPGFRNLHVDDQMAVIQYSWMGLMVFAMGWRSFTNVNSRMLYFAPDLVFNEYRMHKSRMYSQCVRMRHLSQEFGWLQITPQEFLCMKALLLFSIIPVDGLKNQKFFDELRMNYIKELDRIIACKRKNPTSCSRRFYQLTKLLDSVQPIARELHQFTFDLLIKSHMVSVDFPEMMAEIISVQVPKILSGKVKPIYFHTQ

[14] = biological target: T2, Glucocorticoid receptor; test: Transcriptional activation in CV-1 cells expressing human glucocorticoid receptor; - = low efficacy or a functional efficacy <5%; assay type: cell-based; method in brief: as §2
[15] = biological target: T3, Glucocorticoid receptor (Homo sapiens); test: Transcriptional activation in CV-1 cells expressing human glucocorticoid receptor compared to Dexamethasone; - = low efficacy or a functional efficacy <5%; assay type: cell-based; method in brief: as §3
[16] = biological target: T2, Glucocorticoid receptor; test: Transcriptional repression in HepG2 cells expressing human glucocorticoid receptor; - = low efficacy or a functional efficacy <5%; assay type: cell-based; method in brief: as §1
[17] = biological target: T3, Glucocorticoid receptor (Homo sapiens); test: Transcriptional repression in HepG2 cells expressing human glucocorticoid receptor compared to Dexamethasone; - = low efficacy or a functional efficacy <5%; assay type: cell-based; method in brief: as §4
[18] = biological target: T2, Glucocorticoid receptor; test: Transcriptional activation in CV-1 cells expressing human glucocorticoid receptor; assay type: functional, cell-based; method in brief: as §2

SMILES | EC50 [2] | EC50 [3] | Ki [6] | EC50 [7] | ED50 [9] | Efficacy [10] | further results
C=CCC1Oc2ccc(OCC)c(OC)c2-c2ccc3c(c21)C(C)=CC(C)(C)N3 (stereo unspecified) | Not Active | – | – | – | – | – | Ki [1]: Not Active
C=CCC1Oc2cccc(OCc3ccccc3)c2-c2ccc3c(c21)C(C)=CC(C)(C)N3 (stereo unspecified) | Not Active | Not Active | 6000 nM | – | – | – | Efficacy [4]: inactive; Efficacy [5]: inactive
C=CCC1Oc2cccc(OCC3CC3)c2-c2ccc3c(c21)C(C)=CC(C)(C)N3 (stereo unspecified) | Not Active | Not Active | 2100 nM | – | – | – | Efficacy [4]: inactive; Efficacy [5]: inactive
C=CCC1Oc2ccc(O)c(OC)c2-c2ccc3c(c21)C(C)=CC(C)(C)N3 (stereo unspecified) | – | – | – | 14 nM | 16 mg/kg | – | Ki [8]: 150 nM
C=CCC1Oc2cccc(OC)c2-c2ccc3c(c21)C(C)=CC(C)(C)N3 (stereo unspecified) [AL-43] | – | – | – | – | 15 mg/kg | 68% | Ki [11]: > 1000 nM; Ki [12]: 46 nM; Ki [13]: 1230 nM
C=CCC1Oc2cccc(COC)c2-c2ccc3c(c21)C(C)=CC(C)(C)N3 (stereo unspecified) | – | – | – | 305 nM | – | 5% | EC50 [14]: Not Active
C=CCC1Oc2cccc(OCC)c2-c2ccc3c(c21)C(C)=CC(C)(C)N3 (stereo unspecified) | Not Active | Not Active | 65 nM | – | – | 0% | –
C=CCC1Oc2cccc(C(=O)OC)c2-c2ccc3c(c21)C(C)=CC(C)(C)N3 (stereo unspecified) | – | – | 400 nM | – | – | – | EC50 [14]: Not Active; Efficacy [15]: inactive; EC50 [16]: Not Active; Efficacy [17]: inactive
C=CCC1Oc2ccc(O)c(Cl)c2-c2ccc3c(c21)C(C)=CC(C)(C)N3 (stereo unspecified) | – | – | – | 5 nM | 15 mg/kg | – | –
C=CCC1Oc2cccc(CN)c2-c2ccc3c(c21)C(C)=CC(C)(C)N3 (stereo unspecified) | – | – | 140 nM | 467 nM | – | 7% | EC50 [14]: Not Active
C=CCOc1cccc2c1-c1ccc3c(c1C(CC=C)O2)C(C)=CC(C)(C)N3 (stereo unspecified) | Not Active | Not Active | 88 nM | – | – | 0% | –
C=CCC1Oc2cccc(OC(F)F)c2-c2ccc3c(c21)C(C)=CC(C)(C)N3 (stereo unspecified) | – | – | 2.2 nM | 18 nM | 21 mg/kg | 70% | EC50 [18]: 35 nM; Ki [11]: > 1000 nM; Ki [12]: 35.8 nM; Ki [8]: 349 nM; Ki [13]: 96.3 nM
